Consider 15 compounds from ChEMBL document CHEMBL1131242, “6beta-Acetoxynortropane: a potent muscarinic agonist with apparent selectivity toward M2-receptors” (J Med Chem, 1998).

For orientation: Ki means a measure of affinity in units of concentration, obtained from inhibition or displacement. As usually defined, the inhibition is the share of the control response that was lost under treatment. Usually IC50 stands for the concentration needed to halve the response being measured. A word on the EC50: it is the concentration at which the effect is half-maximal.

Assay [1] deals with T1, Neuronal acetylcholine receptor; alpha4/beta2 (Rattus norvegicus, UniProt P09483+P12390). The assay can be described thus: (§1) The compound was evaluated for percentage inhibition of binding of [3H]- nicotine to Nicotinic acetylcholine receptor alpha4-beta2 in Rat Cerebral Cortical Membranes. In kind it is protein-complex assay. An outline of the steps: (§2)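 Rat cerebral cortex membranes with 0.2 nM [3H]nicotine in HEPES binding buffer pH 7.4 containing 200 µM diisopropyl fluorophosphate. Incubation was 120 min at 0–4 °C, in triplicate. Nonspecific binding used 1 µM nicotine. Samples were filtered through polyethylenimine-soaked GF/B filters and counted.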

Assay [2] has as its target T1, Neuronal acetylcholine receptor; alpha4/beta2. The assay can be described thus: Inhibition of binding of [3H]nicotine to Nicotinic acetylcholine receptor alpha4-beta2 in rat cerebral cortical membranes. The format is cell membranes, Membrane. An outline of the steps:
as §2

Assay [3] addresses T2, Neuronal acetylcholine receptor; alpha4/beta2 (Rattus norvegicus) (UniProt P09483+P12390). Description: Inhibition of binding of [3H]nicotine to Nicotinic acetylcholine receptor alpha4-beta2 in rat cerebral cortical membranes at 100 uM concentration. The format is cell membranes. Particulars: Membrane. An outline of the steps: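 [3H]nicotine (0.2 nM) binding to rat cortical membranes, with 200 µM diisopropyl fluorophosphate, 120 min at 0–4 °C, triplicate. Nonspecific binding with 1 µM nicotine. Percent inhibition at 100 µM test agent; mean ± SEM, n = 4.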

The target of assay [4] is T2, Neuronal acetylcholine receptor; alpha4/beta2 (Rattus norvegicus). Described as §1. In kind it is protein-complex assay. Also noted: concentration or dose not given beside the values. The conditions noted are these: concentration not given here. The method, boiled down: as §2
Assay [5] addresses T3, Muscarinic acetylcholine receptor M1 (Rattus norvegicus) (UniProt P08482).
T3 sequence (whole entry): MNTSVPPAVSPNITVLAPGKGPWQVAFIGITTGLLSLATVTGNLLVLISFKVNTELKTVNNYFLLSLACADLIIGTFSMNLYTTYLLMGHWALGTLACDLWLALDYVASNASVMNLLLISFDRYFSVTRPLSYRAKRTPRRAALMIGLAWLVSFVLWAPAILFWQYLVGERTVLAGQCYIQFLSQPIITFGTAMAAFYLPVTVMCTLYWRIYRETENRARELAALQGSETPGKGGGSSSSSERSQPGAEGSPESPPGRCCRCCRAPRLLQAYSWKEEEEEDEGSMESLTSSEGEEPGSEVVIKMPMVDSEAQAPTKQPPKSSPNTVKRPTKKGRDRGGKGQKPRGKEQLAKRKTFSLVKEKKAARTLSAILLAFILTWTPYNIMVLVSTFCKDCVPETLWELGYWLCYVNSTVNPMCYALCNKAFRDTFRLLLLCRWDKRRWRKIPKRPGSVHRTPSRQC
The assay can be described thus: Percentage inhibition of binding of [3H]quinuclidinyl benzilate to muscarinic acetylcholine receptor M1 in rat cerebral cortical membranes. The format is cell membranes. Also noted: concentration or dose not given beside the values. Particulars: Membrane, concentration not given here. An outline of the steps:
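Rat cerebral cortex membranes were homogenised in 50 mM Tris-HCl pH 7.4 and diluted in HEPES binding buffer. They were incubated with 0.2 nM [3H]quinuclidinyl benzilate in 20 mM HEPES pH 7.4 with 10 mM MgCl2 and 100 mM NaCl for 30 min at 37 °C, in triplicate. Nonspecific binding used 1 µM atropine. Filtration was followed by scintillation counting.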

Assay [6] addresses Muscarinic acetylcholine receptor M1 (Homo sapiens) (UniProt P11229). The assay can be described thus: Inhibition of binding of [3H]quinuclidinyl benzilate to human Muscarinic acetylcholine receptor M1 in membranes of transfected CHO cells at 300 uM concentration. The conditions noted are these: Membrane.
Target sequence in this assay (P11229 whole entry, looked up): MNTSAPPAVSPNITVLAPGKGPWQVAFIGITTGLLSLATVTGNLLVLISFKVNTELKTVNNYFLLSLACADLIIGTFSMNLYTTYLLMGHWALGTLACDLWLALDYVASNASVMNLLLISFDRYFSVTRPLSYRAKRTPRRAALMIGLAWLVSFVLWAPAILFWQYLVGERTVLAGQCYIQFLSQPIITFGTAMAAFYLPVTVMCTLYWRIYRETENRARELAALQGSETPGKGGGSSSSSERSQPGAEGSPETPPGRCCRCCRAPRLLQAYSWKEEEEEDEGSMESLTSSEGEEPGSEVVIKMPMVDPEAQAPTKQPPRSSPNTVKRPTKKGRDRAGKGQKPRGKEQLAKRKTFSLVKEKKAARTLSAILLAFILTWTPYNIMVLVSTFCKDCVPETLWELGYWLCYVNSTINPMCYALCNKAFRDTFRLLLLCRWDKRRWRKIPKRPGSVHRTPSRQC
The target in assay [7] is T4, Muscarinic acetylcholine receptor M1 (Homo sapiens) (UniProt P11229).
T4 sequence (whole entry): T3 sequence (whole entry) with V5A, S254T, S309P, K320R, G337A, V413I
Description: Percentage inhibition of binding of [3H]quinuclidinyl benzilate to muscarinic receptors in membranes of CHO cells transfected with Muscarinic acetylcholine receptor M1. Particulars: concentration not given here. In kind it is cell membranes. An outline of the steps:
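Membranes from CHO cells expressing human M1–M4 receptors in 25 mM sodium phosphate pH 7.4 with 5 mM MgCl2, 30 min at 37 °C, triplicate. [3H]quinuclidinyl benzilate was 0.2 nM for M1 and M3 and 0.1 nM for M2 and M4. Nonspecific binding used 10 µM atropine for M1 and 1 µM for the others.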

Assay [8] addresses T5, Muscarinic acetylcholine receptor M1 (Rattus norvegicus, UniProt P08482).
T5 sequence (P08482 whole entry): T3 sequence (whole entry)
Description: Affinity versus [3H]oxotremorine M (agonist) binding to Muscarinic acetylcholine receptor M1 in Rat Cerebral Cortical Membranes, (Kd=[…]).

Assay [9] deals with T6, Muscarinic acetylcholine receptor M4 (Homo sapiens, UniProt P08173).
T6 sequence (P08173 whole entry): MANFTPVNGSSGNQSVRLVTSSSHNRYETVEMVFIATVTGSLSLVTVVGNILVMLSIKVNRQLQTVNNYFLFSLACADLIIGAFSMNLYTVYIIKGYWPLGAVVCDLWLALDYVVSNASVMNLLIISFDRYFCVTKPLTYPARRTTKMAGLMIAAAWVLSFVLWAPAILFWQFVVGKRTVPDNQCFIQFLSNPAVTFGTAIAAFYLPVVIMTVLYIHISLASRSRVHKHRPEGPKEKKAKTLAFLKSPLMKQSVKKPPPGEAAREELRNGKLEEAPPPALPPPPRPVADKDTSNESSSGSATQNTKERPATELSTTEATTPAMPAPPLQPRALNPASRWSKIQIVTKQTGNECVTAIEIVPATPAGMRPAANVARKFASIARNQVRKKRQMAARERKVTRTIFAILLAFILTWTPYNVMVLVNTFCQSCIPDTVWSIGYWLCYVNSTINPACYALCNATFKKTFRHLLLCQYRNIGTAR
The assay can be described thus: Inhibition of binding of [3H]quinuclidinyl benzilate to muscarinic receptors in membranes of CHO cells transfected with Muscarinic acetylcholine receptor M4. In kind it is cell membranes.

Assay [10] addresses T5, Muscarinic acetylcholine receptor M1. Description: Inhibition of binding of [3H]oxotremorine M to Muscarinic acetylcholine receptor M1 in rat cerebral cortical membranes. The format is cell membranes, Membrane. The method, boiled down: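 Agonist radioligand assay: rat cortical membranes with 2 nM [3H]oxotremorine M in 25 mM sodium phosphate pH 7.4 with 5 mM MgCl2, 2 h at 25 °C, in triplicate. Nonspecific binding used 5 µM atropine. Filtration followed by scintillation counting.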

Assay [11] concerns the target T7, Muscarinic acetylcholine receptor M2 (Homo sapiens, UniProt P08172).
T7 sequence (P08172 whole entry): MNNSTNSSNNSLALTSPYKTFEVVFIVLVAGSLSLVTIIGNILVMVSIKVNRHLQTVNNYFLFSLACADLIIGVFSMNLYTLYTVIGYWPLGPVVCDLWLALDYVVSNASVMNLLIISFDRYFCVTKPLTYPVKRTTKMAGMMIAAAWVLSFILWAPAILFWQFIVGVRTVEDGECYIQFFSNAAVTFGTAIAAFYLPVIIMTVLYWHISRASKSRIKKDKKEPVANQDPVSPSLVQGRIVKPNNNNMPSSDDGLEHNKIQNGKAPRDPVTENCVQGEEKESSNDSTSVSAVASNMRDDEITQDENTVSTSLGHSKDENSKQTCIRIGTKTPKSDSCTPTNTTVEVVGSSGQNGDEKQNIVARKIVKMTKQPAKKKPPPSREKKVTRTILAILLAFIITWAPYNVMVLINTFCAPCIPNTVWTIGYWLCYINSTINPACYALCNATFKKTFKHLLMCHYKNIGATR
Description: Inhibition of binding of [3H]quinuclidinyl benzilate to muscarinic receptors in membranes of CHO cells transfected with Muscarinic acetylcholine receptor M2. In kind it is cell membranes.

Assay [12] deals with T8, Muscarinic acetylcholine receptor M3 (Homo sapiens, UniProt P20309). Description: Inhibition of binding of [3H]quinuclidinyl benzilate to muscarinic receptors in membranes of CHO cells transfected with Muscarinic acetylcholine receptor M3. The format is cell membranes.
Target sequence in this assay (P20309 whole entry): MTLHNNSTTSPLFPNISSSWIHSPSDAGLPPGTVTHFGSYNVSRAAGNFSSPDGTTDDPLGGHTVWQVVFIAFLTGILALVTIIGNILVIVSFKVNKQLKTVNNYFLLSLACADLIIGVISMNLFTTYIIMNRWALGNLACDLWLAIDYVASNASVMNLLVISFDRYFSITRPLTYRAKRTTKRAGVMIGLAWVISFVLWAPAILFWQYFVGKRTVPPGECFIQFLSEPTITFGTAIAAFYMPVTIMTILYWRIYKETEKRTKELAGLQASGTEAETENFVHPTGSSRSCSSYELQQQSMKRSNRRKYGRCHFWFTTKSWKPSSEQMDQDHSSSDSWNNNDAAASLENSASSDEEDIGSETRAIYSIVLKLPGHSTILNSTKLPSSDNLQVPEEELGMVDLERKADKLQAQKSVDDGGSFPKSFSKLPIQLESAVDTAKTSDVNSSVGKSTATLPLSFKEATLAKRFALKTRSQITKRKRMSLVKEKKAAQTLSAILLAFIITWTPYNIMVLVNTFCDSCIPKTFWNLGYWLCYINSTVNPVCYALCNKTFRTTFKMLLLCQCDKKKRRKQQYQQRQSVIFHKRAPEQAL
The target in assay [13] is Muscarinic acetylcholine receptor M4 (Homo sapiens) (UniProt P08173). The assay can be described thus: Inhibition of binding of [3H]quinuclidinyl benzilate to Muscarinic acetylcholine receptor M4 in membranes of transfected CHO cells.
Assay [14] has as its target Muscarinic acetylcholine receptor M2 (Homo sapiens) (UniProt P08172). Description: Inhibition of binding of [3H]quinuclidinyl benzilate to Muscarinic acetylcholine receptor M2 in membranes of transfected CHO cells.
Assay [15] addresses T8, Muscarinic acetylcholine receptor M3. The assay can be described thus: Percentage inhibition of binding of [3H]quinuclidinyl benzilate to muscarinic receptors in membranes of CHO cells transfected with Muscarinic acetylcholine receptor M3. Particulars: concentration not given here. The format is cell membranes.
Target sequence in this assay (P20309 whole entry, looked up): as the sequence (P20309 whole entry) above
Assay [16] has the same target. The assay can be described thus: Inhibition of binding of [3H]quinuclidinyl benzilate to human Muscarinic acetylcholine receptor M3 in membranes of transfected CHO cells at 100 uM concentration. The conditions noted are these: Membrane.
Target sequence in this assay (P20309 whole entry, looked up): as the sequence (P20309 whole entry) above
Assay [17] has as its target Muscarinic acetylcholine receptor M4 (Homo sapiens) (UniProt P08173). Description: Inhibitory activity against [3H]-cyclic AMP accumulation in CHO transfected cells mediated by Muscarinic acetylcholine receptor M4.
Assay [18] addresses T7, Muscarinic acetylcholine receptor M2. Description: Inhibitory activity against [3H]quinuclidinyl Benzilate binding to Muscarinic acetylcholine receptor M2 in the absence of GTP. An outline of the steps:
(§3)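 Membranes from CHO cells expressing human M2 receptor. Competition against 0.1 nM [3H]quinuclidinyl benzilate in 25 mM sodium phosphate pH 7.4, 5 mM MgCl2, without or with 10 μM GTP; 30 min at 37 °C, triplicate. Nonspecific binding with 1 μM atropine. Filtration, scintillation counting.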

The target in assay [19] is Muscarinic acetylcholine receptor M1 (Homo sapiens) (UniProt P11229). Description: Inhibitory activity against stimulation of [3H]inositol monophosphate accumulation in [3H]inositol-labelled CHO transfected cells mediated by Muscarinic acetylcholine receptor M1.
Target sequence in this assay (P11229 whole entry, looked up): as the sequence (P11229 whole entry, looked up) above
In assay [20] the target is T8, Muscarinic acetylcholine receptor M3. Description: Inhibitory activity against stimulation of [3H]inositol monophosphate accumulation in [3H]inositol-labelled CHO transfected cells mediated by Muscarinic acetylcholine receptor M3.
Target sequence in this assay (P20309 whole entry, looked up): as the sequence (P20309 whole entry) above
Assay [21] addresses Muscarinic acetylcholine receptor M2 (Homo sapiens) (UniProt P08172). Description: Inhibition of binding of 0.1 nM [3H]quinuclidinyl benzilate to Muscarinic acetylcholine receptor M2 in membranes of transfected CHO cells in the absence of GTP.
Assay [22] addresses T7, Muscarinic acetylcholine receptor M2. Description: Inhibitory activity against [3H]quinuclidinyl Benzilate binding to Muscarinic acetylcholine receptor M2 in the presence of GTP. An outline of the steps: as §3
Assay [23] concerns the target Muscarinic acetylcholine receptor M2 (Homo sapiens) (UniProt P08172). Description: Inhibition of binding of 0.1 nM [3H]quinuclidinyl benzilate to Muscarinic acetylcholine receptor M2 in membranes of transfected CHO cells in the presence of 10 uM GTP.

Substitutions are numbered along the chain they refer to.

T1 sequence (P09483 whole entry): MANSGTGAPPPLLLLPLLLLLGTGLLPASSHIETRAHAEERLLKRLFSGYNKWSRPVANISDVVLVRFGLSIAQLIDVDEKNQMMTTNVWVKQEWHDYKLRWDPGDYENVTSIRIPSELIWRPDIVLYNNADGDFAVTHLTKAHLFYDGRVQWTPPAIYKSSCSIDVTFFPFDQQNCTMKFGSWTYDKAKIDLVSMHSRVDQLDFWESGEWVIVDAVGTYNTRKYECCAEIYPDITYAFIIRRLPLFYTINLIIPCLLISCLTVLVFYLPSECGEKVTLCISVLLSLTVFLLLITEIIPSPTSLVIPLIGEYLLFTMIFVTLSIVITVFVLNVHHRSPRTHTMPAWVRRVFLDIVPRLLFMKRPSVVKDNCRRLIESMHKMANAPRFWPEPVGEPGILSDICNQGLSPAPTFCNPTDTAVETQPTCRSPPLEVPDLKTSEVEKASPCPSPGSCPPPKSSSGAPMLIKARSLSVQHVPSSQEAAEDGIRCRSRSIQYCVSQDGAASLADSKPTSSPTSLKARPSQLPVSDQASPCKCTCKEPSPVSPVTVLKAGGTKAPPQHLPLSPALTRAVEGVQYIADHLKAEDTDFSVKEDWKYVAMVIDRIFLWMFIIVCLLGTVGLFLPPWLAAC
T1 sequence (P12390 whole entry): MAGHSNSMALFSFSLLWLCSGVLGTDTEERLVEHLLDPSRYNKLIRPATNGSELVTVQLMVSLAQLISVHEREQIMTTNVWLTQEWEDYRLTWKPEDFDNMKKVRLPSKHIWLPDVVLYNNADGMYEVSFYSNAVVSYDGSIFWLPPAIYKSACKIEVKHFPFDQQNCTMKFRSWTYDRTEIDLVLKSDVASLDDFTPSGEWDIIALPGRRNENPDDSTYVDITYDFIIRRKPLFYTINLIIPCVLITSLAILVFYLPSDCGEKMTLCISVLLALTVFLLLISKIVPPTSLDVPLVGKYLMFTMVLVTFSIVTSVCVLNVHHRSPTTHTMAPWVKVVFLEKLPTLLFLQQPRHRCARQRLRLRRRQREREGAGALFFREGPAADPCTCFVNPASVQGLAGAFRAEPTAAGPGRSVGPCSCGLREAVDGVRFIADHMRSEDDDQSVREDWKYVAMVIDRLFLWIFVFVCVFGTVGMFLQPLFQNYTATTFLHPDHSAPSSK

`COC(=O)[C@H]1CC2NC1CC[C@H]2O` (stereo partly drawn): the Ki in assay [1] and in assay [2] was 64000 nM each time.
In the case of `COC(=O)C1CC2NC1CCC2=O` (stereo not drawn), the inhibition amounted to 15% in assay [3], 15% in [4] and 0% in [5].
With `CC(=O)O[C@@H]1CCC2NC1C[C@@H]2S(=O)(=O)c1ccccc1` (stereo partly drawn), the inhibition in assay [3] came to 10%; in assay [4] it was 10%; in assay [5], 6%.
Turning to `COC(=O)C1CC2CCCC1N2` (stereo not drawn), the Ki in [1] was 150 nM; in assay [8] it was 260 nM; in [2], 150 nM; in [9], 7900 nM; in assay [10], 260 nM; in assay [11] it was 480 nM. Further, the Ki was 18000 nM in [12], 7900 nM in assay [13] and 480 nM in assay [14]. Also, the inhibition in assay [6] and in assay [7] was 24% throughout.
As to `CC(=O)OC1CC2CC(=O)CC1N2` (stereo not drawn), the inhibition in assay [3] amounted to 13%; in assay [4], 13%; in assay [5], 11%.
Turning to `CC(=O)O[C@@H]1CCC2CCC1N2` (stereo partly drawn), the Ki in [1] and in assay [2] was 24000 nM each time.
Consider `COC(=O)C1C(O)CC2CCC1N2C` (stereo not drawn), for which the inhibition in assay [15] was found to be 19%; in assay [7] it was 13%; in [3], 11%; in [4], 11%; in assay [16], 28%; in assay [5], 27%.
As for `CC(=O)O[C@H]1CCC2NC1C[C@@H]2S(=O)(=O)c1ccccc1` (stereo partly drawn), the values for the inhibition in assay [3], in assay [4] and in assay [5] were 16%, 16% and 0%, respectively.
Take `CC(=O)O[C@H]1CCC2CCC1N2` (stereo partly drawn): the Ki in assay [1] and in assay [2] was 32000 nM throughout.
`CC(=O)OC(C)C[N+](C)(C)C` (stereo not drawn) [METHACHOLINE]: the IC50 amounted to 700 nM in [17]; 380 nM in assay [18]; 380 nM in assay [21]; 5200 nM in assay [22]; 5200 nM in assay [23]. Besides, the half-maximal effective concentration (EC50) amounted to 400 nM in assay [19] and 120 nM in assay [20]. For the same compound, the inhibition was 34% in [15] and 8% in assay [7]. In addition, the Ki in assay [9] was 1600 nM; in assay [11], 59 nM; in assay [13], 1600 nM; in [14], 59 nM.
Turning to `CCSC1CCC2NC1CC2C(=O)OC` (stereo not drawn), the inhibition amounted to 50% in [3], 50% in assay [4] and 7% in [5].
Consider `CC(=O)OC1CC2CC(=O)CC1N2C` (stereo not drawn), for which the values for the inhibition in assay [3], in assay [4] and in assay [5] were 5%, 5% and 0%, respectively.
Turning to `COC(=O)C1CC2NC1CCC21SCCS1` (stereo not drawn), the inhibition was found to be 36% in [3], 36% in assay [4] and 3% in assay [5].
As to `COC(=O)[C@H]1CC2NC1CC[C@H]2OC(C)=O` (stereo partly drawn), the inhibition in assay [3] is 19%; in assay [4] it was 19%; in assay [5] it was 1%.
On to `COC(=O)[C@H]1CC2NC1CC[C@@H]2OC(C)=O` (stereo partly drawn), for which the results for the inhibition in assay [3], in assay [4] and in assay [5] were 13%, 13% and 1%, respectively.
